This is a sample that favours compounds with a hit; in the whole collection about 2.1% have one here.
H9c2 protect: protects H9c2 cardiomyocytes from peroxide injury. protection from H2O2 cell death, % at 20 µM. H2O2 injury protection, ATPLite, 2 h. actives 0.63% (n = 360,000);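 active = compounds giving at least 50% protection of heart cells from peroxide-induced death in the single-dose screen, raw or plate-pattern-corrected value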;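 note: 0% = DMSO wells with peroxide and 100% = DMSO wells without peroxide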
PfGluPho inh: PfG6PD (Plasmodium falciparum) enzyme inhibition; PfGluPho enzyme, NADPH resazurin-diaphorase fluorescence; inhibition, % at 20 µM; actives 0.78% (n = 350,000); AID 504690;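 active = inhibition reaching at least a set limit at 20 µM in the primary screen, cut at about 59% in these data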;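 note: 0% = DMSO wells with substrate and 100% = DMSO wells lacking glucose-6-phosphate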
HKDC1 inh: blocks human hexokinase HKDC1 activity. Q2TB90. recombinant HKDC1, G6PDH/diaphorase resazurin coupled fluorescence. inhibition, % at 20 µM. actives 0.16% (n = 340,000);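 active = inhibition above about 35% when tested at 20 µM, limit read from the data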;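 note: plate controls were DMSO wells with enzyme for no effect and DMSO wells lacking enzyme for full effect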
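Assay system: in-house recombinant HK5 (HKDC1) enzyme. Input: HKDC1 at 5 µg/mL. Medium: Tris pH 8.0 buffer with MgCl2, Tween-20, BSA, BME. Dosing: single 20 µM dose. Schedule: 90 min reaction incubation at room temperature, dark. Signal: resazurin-to-resorufin fluorescence via G6PDH and diaphorase coupling, 525/613 nm. Controls: DMSO-enzyme wells negative, buffer-substituted wells positive.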
B2AR ag: activates human beta-2 adrenergic receptor causing internalization; response, % (no concentration beside the values); Am2.2-beta2AR cells, FAP receptor internalization, flow cytometry; actives 0.43% (n = 340,000); AID 504454; P07550;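 active = response above a set limit, near 3 SD of response in nonfluorescent compounds, cut at about 42% in these data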
Target sequence (P07550 whole entry, looked up): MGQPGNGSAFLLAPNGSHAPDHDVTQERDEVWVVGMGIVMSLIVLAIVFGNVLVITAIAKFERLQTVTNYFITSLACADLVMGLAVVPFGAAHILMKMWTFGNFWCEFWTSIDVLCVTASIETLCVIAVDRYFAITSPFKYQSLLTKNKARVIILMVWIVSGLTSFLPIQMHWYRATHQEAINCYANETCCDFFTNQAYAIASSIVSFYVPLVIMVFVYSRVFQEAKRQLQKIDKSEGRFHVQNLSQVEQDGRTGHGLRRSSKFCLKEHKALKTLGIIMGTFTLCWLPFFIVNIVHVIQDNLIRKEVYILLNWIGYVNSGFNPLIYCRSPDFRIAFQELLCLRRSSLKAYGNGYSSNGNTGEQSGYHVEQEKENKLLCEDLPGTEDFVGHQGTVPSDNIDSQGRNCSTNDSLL
aDG glyco up: alpha-DG glycosylation activation. Pro5-aDG cells, alpha-DG glycosylation AlphaScreen (IIH6); 0% Pro5, 100% B10-LARGE cell signal. activation, % at 10 µM. actives 0.22% (n = 360,000). AID 624168;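 active = activation of at least 8% versus controls, or a plate z-score of at least 8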;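 note: Pro5 are CHO cells carrying HIG-tagged alpha-DG that lacks glycosylation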
UCH37 inh: inhibitors of human deubiquitinating enzyme UCH37; purified proteasome/UCH37, Ub-AMC cleavage fluorescence; actives 0.33% (n = 330,000); inhibition, % (no concentration beside the values);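 active = mean inhibition over replicate wells above about 20%, limit read from the data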;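 note: 0% = compound-free wells with enzyme and 100% = wells lacking proteasome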
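Reagent: Ub-AMC substrate; assay system: Proteasome-associated human UCH37 deubiquitinase; controls: no-proteasome and no-compound wells; read-out: % inhibition of Ub-AMC cleavage fluorescence; timing: 30 min preincubation with enzyme, 25 min cleavage at room temperature; signal: AMC fluorescence from Ub-AMC cleavage, excitation 355 nm, emission 460 nm; buffer or medium: Tris-HCl pH 7.4 plus ovalbumin, ATP-MgCl2, DTT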
PfGluPho conf: confirmation of Plasmodium falciparum G6PD inhibitors; shares compounds with PfGluPho inh; recombinant PfGluPho, NADPH-diaphorase-resazurin fluorescence; inhibition, % at 20 µM; actives 34% (n = 2,400); AID 504753;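 active = inhibition of at least 50% at 20 µM in any single replicate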;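 note: 0% = DMSO with substrate and 100% = DMSO lacking glucose-6-phosphate substrate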
Diaph ctr 10uM: inhibits diaphorase or oxidizes, flagging false PfG6PD hits. AID 504862. shares compounds with PfGluPho inh. diaphorase-coupled resazurin reduction, fluorescence, NADPH 10 uM. actives 39% (n = 820). inhibition, % at 20 µM;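 active = average inhibition reaching 50% or more with the compound at 20 µM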;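 note: resorufin red fluorescence formed as diaphorase reduces resazurin using NADPH; 0% = DMSO with enzyme and 100% = DMSO without enzyme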
Diaph ctr 30uM: inhibits diaphorase or oxidizes, flagging false PfG6PD hits; shares compounds with PfGluPho inh; Diaphorase/resazurin coupled assay, resorufin fluorescence, 30 uM NADPH; inhibition, % at 20 µM; actives 29% (n = 820); AID 504863;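 active = inhibition averaging 50% or more, tested at 20 µM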;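 note: 0% = DMSO with enzyme and 100% = DMSO wells lacking diaphorase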
Starred values were filed as active, the others as inactive; i = inactive; . = not tested or not shown.

SMILES	H9c2 protect	PfGluPho inh	HKDC1 inh	B2AR ag	aDG glyco up	UCH37 inh	PfGluPho conf	others
Cc1onc(-c2ccccc2)c1C(=O)N/N=C/c1cn(C)c2ccccc12	-10	90*	4	-5	0	.	71*	Diaph ctr 10uM=68*;Diaph ctr 30uM=58*
Cc1ccc(-c2c(C(=O)N/N=C/c3ccsc3)nnn2-c2nonc2N)cc1	14	82*	1	-11	0	.	54*	Diaph ctr 10uM=46;Diaph ctr 30uM=47
CCOc1ccc(NC(=S)Nc2ccc3nsnc3c2)cc1	-19	64*	7	10	7.8*	14	13
COc1cc(NC(C)CCc2ccccc2)cc(OC)c1OC (stereo not drawn)	-6	77*	16	9	0	-3	79*	Diaph ctr 10uM=8;Diaph ctr 30uM=3
CC(C)NC(=S)NN=Cc1cc(Br)ccc1O	.	.	.	.	.	-21	.
COc1cc(C=NNC(=O)c2nnn(-c3nonc3N)c2C(C)C)ccc1OCc1ccccc1	.	.	.	.	.	-26	.
O=C(NNC(=S)NC(=O)c1cccc([N+](=O)[O-])c1)c1ccc(O)cc1	14	18	-1	2	0	6	.
O=C(CSC(=O)c1ccccc1)Nc1ccccc1F	-5	63*	-10	1	0	7	13
Cc1cc(C)c(SSc2nnnn2-c2ccccc2)c(C)c1	-6	113*	.	.	0	.	40
O=S1(=O)c2ccc(Br)cc2N2CCC[C@H]2CN1Cc1ccccc1	-6	73*	5	2	0	5	8
O=C(NN=Cc1ccoc1)c1ccco1	.	.	.	.	.	3	.
O=C(O)c1ccc(NC2=C/C(=N/S(=O)(=O)c3cccs3)c3ccccc3C2=O)cc1	-19	106*	.	.	1	.	101*	Diaph ctr 10uM=85*;Diaph ctr 30uM=84*
CC(C)c1ccc(NC(=O)c2cccc(Br)c2)cc1	-7	68*	-4	5	0	0	2
Cc1cnc(C=NNC(N)=S)c2cccc(N)c12	11	106*	31	-3	0	.	66*	Diaph ctr 10uM=-8;Diaph ctr 30uM=-6
COc1cccc(C(=NO)C2CC2c2ccc(Cl)cc2)c1 (stereo not drawn)	.	.	.	.	.	4	.
CC(CCc1ccccc1)NC(=O)CN1CCN(c2ccc(O)cc2)CC1 (stereo not drawn)	-8	66*	0	0	1	4	3
S=c1[nH]nc(-c2ccco2)n1N=Cc1c(Cl)cccc1Cl	.	.	.	.	.	6	.
CC(C)c1ccc(NC(=O)c2ccc(Br)o2)cc1	-20	81*	2	13	0	2	31
O=C(COc1ccc(C=NNS(=O)(=O)c2ccccc2)cc1)Nc1ccccc1	.	.	.	.	.	3	.
COc1ccc(Nc2cc(C)c3ccc(O)cc3n2)cc1	-11	72*	-6	10	0	-21	20
O=c1c2cc([N+](=O)[O-])ccc2sn1-c1ccccc1	-30	121*	.	.	3	.	105*	Diaph ctr 10uM=12;Diaph ctr 30uM=17
CC1CCN(C(=S)c2ccccc2O)CC1	6	64*	2	-2	0	4	17
Cc1ccc(C=NNC(=O)c2ccccn2)o1	.	.	.	.	.	11	.
O=c1cc(N2CCCCC2)c(-c2ccccc2)nn1Cc1ccccc1	0	2	0	0	0	8	.
